From ChEMBL document CHEMBL2407055, “4-Substituted 2-Hydroxyisoquinoline-1,3(2H,4H)-diones as a Novel Class of HIV-1 Integrase Inhibitors” (ACS Med Chem Lett, 2013) come the findings set out here.

In data set [1] the target is T1, Human immunodeficiency virus type 1 integrase (Human immunodeficiency virus 1, UniProt Q7ZJM1). As to the kind of experiment: Inhibition of 3'-processing activity of HIV1 integrase using 32P-5'-TGTGGAAAATCTCTAGCAGT-3' and 5'-ACTGCTAGAGATTTTCCACA-3' as substrate after 1 hr by ELISA. (In general: An ELISA detects its analyte on a solid surface through an enzyme-linked reagent.)
T1 sequence (Q7ZJM1 whole entry): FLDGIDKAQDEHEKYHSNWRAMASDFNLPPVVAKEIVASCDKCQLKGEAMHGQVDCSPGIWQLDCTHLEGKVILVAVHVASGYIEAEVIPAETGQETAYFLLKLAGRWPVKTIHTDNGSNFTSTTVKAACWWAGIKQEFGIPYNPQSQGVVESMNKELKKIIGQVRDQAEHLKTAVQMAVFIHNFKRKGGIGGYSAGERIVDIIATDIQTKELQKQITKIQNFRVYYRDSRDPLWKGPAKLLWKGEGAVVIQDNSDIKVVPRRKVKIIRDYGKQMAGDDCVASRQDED

In data set [2] the target is T1, Human immunodeficiency virus type 1 integrase. As to the kind of experiment: Inhibition of strand transfer activity of HIV1 integrase using pre-cleaved oligonucleotide as substrate after 1 hr by ELISA.
For data set [3] the target is unchanged. As to the kind of experiment: Inhibition of HIV1 integrase overall inhibition using 5'-digoxigenin-labeled 5'-GACCCTTTTAGTCAGTGTGGAAAATCTCTAGCAGT-3' as substrate after 1 hr by ELISA.
Data set [4] deals with Human immunodeficiency virus type 1 integrase (Human immunodeficiency virus 1) (UniProt Q7ZJM1). As to the kind of experiment: Ratio of IC50 for strand transfer activity of HIV1 integrase to IC50 for HIV1 integrase overall inhibition.
Chain of Human immunodeficiency virus type 1 integrase (Human immunodeficiency virus 1) (Q7ZJM1 as listed by the source): as the sequence (Q7ZJM1 whole entry) above
Data set [5] in a line: Cytotoxicity against human MT4 cells by MTT assay. Format: cell-based. In a few lines:
(§1)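 Anti-HIV-1 activity was measured in MT-4 cells. EC50 is the concentration that cuts HIV-1-induced cytopathic effect by 50%. CC50 is the concentration that lowers MT-4 cell viability by 50%. The therapeutic index is CC50/EC50.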
(In general: Tetrazolium assays rely on reduction of a dye to a coloured formazan, in cell work by metabolically active cells.)

The target of data set [6] is Human immunodeficiency virus type 1 reverse transcriptase (Human immunodeficiency virus 1, UniProt Q72547). As to the kind of experiment: Inhibition of HIV1 recombinant reverse transcriptase RNase H activity after 10 mins. In a few lines:
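In vitro assay of RT-associated RNase H function. IC50 is the concentration giving 50% inhibition of RNase H activity.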

Data set [7] relates to Human immunodeficiency virus 1. As to the kind of experiment: Antiviral activity against HIV1 3B infected in human MT4 cells assessed as inhibition of virus-induced cytopathic effect by MTT assay. Format: functional, organism-based. Particulars: Human immunodeficiency virus 1, 3B. In a few lines: as §1
On the technique in general: Cytopathic effects are the visible damage that an infection or toxin causes in cultured cells.

Data set [8] is described as follows: Therapeutic index, ratio of CC50 for human MT4 cells to EC50 for HIV1 3B. Format: cell-based. Particulars: read-out: Ratio CC50/EC50. In a few lines:
as §1

A short description of data set [9]: Protein binding in human plasma. Format: ADME, cell-free. Particulars: read-out: PPB.
Data set [10] can be described thus: n-octanol-PBS partition coefficient, log D of the compound at pH 7.4. Format: physicochemical.
The target of data set [11] is T1, Human immunodeficiency virus type 1 integrase. As to the kind of experiment: Inhibition of HIV1 integrase binding to LEDGF.
Data set [12] is described as follows: Aqueous solubility of the compound in PBS at pH 7.4. Format: physicochemical.

Structures are written as SMILES. Converted amounts (≈) assume the structure as drawn. Some results are limits rather than exact numbers.

As a reminder, the IC50 is the concentration at which inhibition is half-maximal. A word on the CC50: it is the concentration giving 50% cytotoxicity. A low value points to greater toxicity to the cells. By EC50 is commonly meant the midpoint of the concentration-response curve. In the case of `COc1ccc(NC(=O)C2C(=O)N(O)C(=O)c3ccccc32)cc1Cl` (stereo not given), the IC50 worked out at 1580 nM in data set [1], 277 nM in data set [2], 20 nM in data set [3] and 16600 nM in [6]. For the same molecule, in data set [4], the Ratio IC50 stood at 10. For the same molecule, the 50% cytotoxic concentration (CC50) in [5] amounted to 12300 nM. In addition, in data set [7], the EC50 was found to be 3340 nM. Also, the selectivity ratio in data set [8] was 3.7.
Take `O=C(NCc1ccc(O)c(O)c1)C1C(=O)N(O)C(=O)c2ccccc21` (stereo not given): the IC50 was 258 nM in [2], 205 nM in data set [3] and 900 nM in data set [6]. In addition, the CC50 in [5] came out at 11000 nM. Moreover, in data set [7], the concentration giving a half-maximal response (EC50) is above 11000 nM.
Take `COc1ccc(CCNC(=O)C2C(=O)N(O)C(=O)c3ccccc32)cc1OC` (stereo not given): the IC50 in [2] stood at 126 nM; in [3], 495 nM; in data set [6], 3850 nM. In data set [5], this molecule returned a CC50 above 125000 nM. Besides, the 50% effective concentration (EC50) in data set [7] is 70800 nM. In data set [8], the selectivity ratio is above 1.8.
Regarding `O=C(NCCc1ccc(O)c(O)c1)C1C(=O)N(O)C(=O)c2ccccc21` (stereo not given), the 50% inhibitory concentration (IC50) is 296 nM in [2], 673 nM in data set [3] and 130 nM in data set [6]. This molecule also gave a 50% cytotoxic concentration (CC50) in [5] of 63000 nM. Besides, in data set [7], the concentration for a half-maximal effect (EC50) was above 63000 nM.
Regarding `O=C(Nc1ccccc1)C1C(=O)N(O)C(=O)c2ccccc21` (stereo not given), the concentration for half-maximal inhibition (IC50) amounted to 730 nM in data set [2] and 310 nM in [3]. The 50% cytotoxic concentration (CC50) in data set [5] stood at 106000 nM. In addition, the EC50 in data set [7] came to 4950 nM. Besides, the selectivity ratio in data set [8] was 21.3.
For the molecule `COc1ccc(CNC(=O)C2C(=O)N(O)C(=O)c3ccccc32)cc1` (stereo not given), the concentration for half-maximal inhibition (IC50) turned out to be 1030 nM in [2] and 1190 nM in [3]. The same molecule showed a 50% cytotoxic concentration (CC50) in [5] of 118000 nM. For the same molecule, the EC50 in data set [7] is 17600 nM. Further, the selectivity ratio in data set [8] turned out to be 6.7.
`CN(C(=O)C1C(=O)N(O)C(=O)c2ccccc21)c1ccccc1` (stereo not given): the 50% inhibitory concentration (IC50) is 5600 nM in data set [2] and 5210 nM in data set [3]. The molecule further returned a CC50 in data set [5] of 107000 nM. Further, the 50% effective concentration (EC50) in data set [7] was above 107000 nM.
Take `COc1ccc(CNC(=O)C2C(=O)N(O)C(=O)c3ccccc32)c(OC)c1` (stereo not given): the half-inhibitory concentration (IC50) in data set [2] amounted to 254 nM; in data set [3], 35 nM; in [6], 630 nM. In data set [4], the Ratio IC50 is 10. For the same molecule, the midpoint of cytotoxicity in [5], the CC50, lay at 60400 nM. Besides, in [7], the half-maximal effective concentration (EC50) was 9240 nM. The selectivity ratio in data set [8] came out at 6.5.
On to `O=C(Nc1ccc(F)cc1)C1C(=O)N(O)C(=O)c2ccccc21` (stereo not given), for which the results for the IC50 in [2] and in [3] were 1120 nM and 800 nM, respectively. In data set [5], this molecule displayed a half-maximal cytotoxic concentration (CC50) of 114000 nM. Besides, the half-maximal effective concentration (EC50) in [7] stood at 1750 nM. The selectivity ratio in data set [8] was 65.4.
As for `O=C(NCc1ccccc1)C1C(=O)N(O)C(=O)c2ccccc21` (stereo not given), the IC50 was 30 nM in [2] and 80 nM in data set [3]. The molecule also gave a 50% cytotoxic concentration (CC50) in data set [5] of 130000 nM. The EC50 in data set [7] was found to be 3120 nM. The selectivity ratio in data set [8] came out at 41.7.
`O=C(NCCc1ccc(F)cc1)C1C(=O)N(O)C(=O)c2ccccc21` (stereo not given): the IC50 in data set [2] came out at 200 nM; in data set [3] it was 30 nM. In data set [5], this molecule displayed a CC50 of 124000 nM. Moreover, in [7], the concentration for a half-maximal effect (EC50) is 5080 nM. Further, in data set [8], the selectivity ratio was determined as 24.
As to `COc1ccc(CNC(=O)C2C(=O)N(O)C(=O)c3ccccc32)cc1OC` (stereo not given), the IC50 stood at 307 nM in data set [2] and 235 nM in [3]. Moreover, the CC50 in data set [5] worked out at 125000 nM. The EC50 in [7] was above 125000 nM.
The like results for `O=C1NC(=O)C(C(=O)NCc2ccc(F)cc2)c2ccccc21` (stereo not given) were, in that order, 79000 nM, 199000 nM, above 250000 nM and above 250000 nM.
On the same counts, the results for `CN1C(=O)c2ccccc2C(C(=O)NCc2ccc(F)cc2)C1=O` (stereo not given) are above 250000 nM, above 250000 nM, above 250000 nM and above 250000 nM.
`O=C(NCc1ccc(O)cc1O)C1C(=O)N(O)C(=O)c2ccccc21` (stereo not given): the IC50 is 2350 nM in data set [1], 572 nM in [2], 35 nM in [3] and 520 nM in [6]. For the same molecule, in data set [4], the Ratio IC50 was 10. In data set [5], this molecule displayed a CC50 above 125000 nM. For the same molecule, the EC50 in [7] amounted to 7940 nM. Also, the selectivity ratio in data set [8] was above 16.
For `O=C(Nc1cccc(F)c1)C1C(=O)N(O)C(=O)c2ccccc21` (stereo not given), the IC50 in data set [2] was 110 nM; in [3] it was 10 nM; in [6] it was 7310 nM. Besides, in [4], the Ratio IC50 turned out to be 10. The same molecule yielded a CC50 in data set [5] of 64000 nM. For the same molecule, the EC50 in data set [7] was determined as 2470 nM. Also, the selectivity ratio in [8] is 25.9.
Regarding `Cc1ccc(CNC(=O)C2C(=O)N(O)C(=O)c3ccccc32)cc1` (stereo not given), the figures for the concentration for half-maximal inhibition (IC50) in [2], in data set [3] and in [6] were 84 nM, 76 nM and 14000 nM, respectively. This molecule yielded a CC50 in [5] above 125000 nM. Besides, the EC50 in data set [7] came to 5700 nM. For the same molecule, in data set [8], the selectivity ratio is above 22.
A word on the logD: it is lipophilicity at a set pH, counting ionised and neutral species. A higher logD goes with a more lipophilic compound. As usually defined, the solubility is how much of the substance goes into solution per volume. Consider `O=C(NCc1ccc(F)cc1)C1C(=O)N(O)C(=O)c2ccccc21` (stereo not given), for which the IC50 is 60 nM in data set [1]; 99 nM in [2]; 56 nM in data set [3]; 360 nM in data set [6]; above 100000 nM in data set [11]. Further, the fraction unbound in [9] is 0.001. In [5], this molecule yielded a CC50 of 202000 nM. Also, the logD in data set [10] turned out to be 0.56. In addition, the EC50 in data set [7] came out at 2340 nM. In data set [12], this molecule returned a solubility of 190 µM (≈ 62.4 µg/mL). Besides, the selectivity ratio in data set [8] came to 86.3.
In [5], `Cc1nnc(C(=O)NC(C)(C)c2nc(C(=O)NCc3ccc(F)cc3)c(O)c(=O)n2C)o1` showed a 50% cytotoxic concentration (CC50) above 8000 nM.
